Assay results as given in ChEMBL document CHEMBL5532699, “Design, docking optimization, and evaluation of biotin-PEG4-1,8-naphthalimide as a potent and safe antitumor agent with dual targeting of ferroptosis and DNA” (RSC Med Chem, 2024).
Active and inactive are the calls of the source. The rule behind the calls is not given here.

How the values were obtained:
MGC-803 [1] = assay: Antitumor activity against human MGC-803 cells xenografted in nude mouse assessed as tumor inhibition ratio at 12 mg/kg, ip administered once every two days for 21 days relative to control; format: functional; details: MGC-803, 504 h, time 21 day
In short: (§1)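 1×10^6 tumor cells injected s.c. into the right flank of nude mice. At mean tumor volume 60–80 mm³, animals randomized to vehicle or treatment groups (n = 6). Compound in 5% v/v DMSO/saline given i.p. every 2 days. Tumor size and weight recorded; volume = lw²/2 from length and width. Body weight tracked as the systemic toxicity index.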

MGC-803 [2] = assay: Induction of ferroptosis in human MGC-803 cells assessed as increase in intracellular lipid peroxide and ROS level by measuring increase in green fluorescence intensity at 50 uM incubated for 24 hrs by BODIPY 581/591 C11 staining based confocal microscopic analysis; format: functional, cell-based
[3] = Toxicity in nude mouse xenografted with human MGC-803 cells assessed as pathological changes in liver at 12 to 48 mg/kg, ip administered once every two days for 21 days by H and E staining based analysis; format: organism-based; details: in vivo, 504 h, dose 12-48 mg/kg, time 21 day
In short: (§2)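 Nude mice carrying s.c. xenografts (1×10^6 cells, right flank) randomized at 60–80 mm³ (n = 6), dosed i.p. every 2 days in 5% v/v DMSO/saline. Major organs examined by H&E staining at 200× magnification.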

Supercoiled DNA = assay: Binding affinity to supercoiled circular pBR322 plasmid DNA (unknown origin) assessed as DNA intercalation by measuring migration in gel at 25 to 200 uM incubated for 4 hrs by PI and EtBr staining based gel electrophoresis; format: nucleic-acid assay; details: dose 25-200 µM, in the assay text read “GelRed staining” for “PI and EtBr staining”
In short: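 0.20 μg pBR322 DNA in relaxation buffer (10 mM Tris, 0.1 mM EDTA, 5 mM MgCl₂, 50 mM KCl, 0.01% BSA, pH 7.5), 20 μL, incubated 4 h at 37°C with or without compound at varied concentrations. Stopped with SDS/bromophenol blue/glycerol loading buffer, run on 0.8% agarose in TAE, stained with GelRed; supercoiled and linear forms scored.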

MGC-803 [4] = assay: Induction of ferroptosis in human MGC-803 cells assessed as reduction in mitochondrial cristae at 5 uM incubated for 24 hrs by TEM analysis; format: functional, cell-based
In short: (§3)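 Cell samples prefixed in 3% glutaraldehyde, postfixed in 1% osmium tetroxide, dehydrated through graded acetone (30–100%), embedded in Epon812, cut into 60–90 nm ultrathin sections on copper grids, stained with uranyl acetate 10–15 min and lead citrate 1–2 min at room temperature, examined by TEM.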

MGC-803 [5] = assay: Induction of cell cycle arrest in human MGC-803 cells assessed as accumulation of cells at S phase at 100 uM incubated for 24 hrs by PI staining based flow cytometry (Rvb=28.00%); format: functional
MGC-803 [6] = assay: Induction of cell cycle arrest in human MGC-803 cells assessed as accumulation of cells at G0/G1 phase at 50 uM incubated for 24 hrs by PI staining based flow cytometry (Rvb=59.09%); format: functional
MGC-803 [7] = assay: Induction of ferroptosis in human MGC-803 cells assessed as appearance of smaller mitochondria at 5 uM incubated for 24 hrs by TEM analysis; format: functional, cell-based; in short: as §3
MGC-803 [8] = assay: Induction of cell cycle arrest in human MGC-803 cells assessed as accumulation of cells at G2/M phase at 25 uM incubated for 24 hrs by PI staining based flow cytometry (Rvb=12.91%); format: functional
MGC-803 [9] = assay: Induction of DNA damage in human MGC-803 cells assessed as appearance of long DNA tails at 25 to 100 uM incubated for 24 hrs by comet assay; format: functional, cell-based; details: dose 25-100 µM
In short: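 MGC-803 cells exposed 25, 50 or 100 μM for 24 h, mixed 1:8 with low-melt agarose on comet slides, held 1 day at 4°C in dark, lysed 2 h at 4°C. Alkaline unwinding (1 mM EDTA, 300 mM NaOH, pH >13) 45 min at 4°C; electrophoresis in 1 mM EDTA/200 mM NaOH at 25 V, 30 min. Washed in Tris-HCl pH 7.5, PI-stained, imaged by fluorescence microscopy.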

[10] = Toxicity in nude mouse xenografted with human U-251 cells assessed as pathological changes in heart at 24 to 48 mg/kg, ip administered once every two days for 21 days by H and E staining based analysis; format: organism-based; details: in vivo, 504 h, dose 24-48 mg/kg, time 21 day; in short: as §2
MGC-803 [11] = assay: Induction of cell cycle arrest in human MGC-803 cells assessed as accumulation of cells at G0/G1 phase at 25 uM incubated for 24 hrs by PI staining based flow cytometry (Rvb=59.09%); format: functional
MGC-803 [12] = assay: Induction of ferroptosis in human MGC-803 cells assessed as increase in intracellular iron level incubated for 24 hrs by FerroOrange staining based confocal microscopic analysis; format: functional, cell-based; details: dose 25-50 µM
MGC-803 [13] = assay: Induction of cell cycle arrest at S phase in human MGC-803 cells assessed as decrease in cyclin E1 protein expression level at 25 to 50 uM incubated for 24 hrs by Western blot analysis; format: functional, cell-based; details: dose 25-50 µM
In short: (§4)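 MGC-803 cells treated 25 or 50 μM for 24 h, lysed in ice-cold 1% SDS/Tris-HCl pH 7.5 buffer with EDTA, NaCl and protease inhibitors, spun 12,000g 18 min. Protein quantified by BCA; 40–50 μg resolved on 10% SDS-PAGE, transferred to PVDF, milk-blocked 2 h, primary antibody overnight, HRP secondary 1 h at RT. ECL detection with densitometry.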

MGC-803 [14] = assay: Induction of cell cycle arrest at S phase in human MGC-803 cells assessed as decrease in CDK2 protein expression level at 25 to 50 uM incubated for 24 hrs by Western blot analysis; format: functional, cell-based; details: dose 25-50 µM; in short: as §4
MGC-803 [15] = assay: Induction of cell cycle arrest at S phase in human MGC-803 cells assessed as increase in P21 protein expression level at 25 to 50 uM incubated for 24 hrs by Western blot analysis; format: functional, cell-based; details: dose 25-50 µM; in short: as §4
[16] = Toxicity in nude mouse xenografted with human MGC-803 cells assessed as reduction in body weight at 24 to 48 mg/kg, ip administered once every two days for 21 days; format: organism-based; details: in vivo, 504 h, dose 24-48 mg/kg, time 21 day; in short: as §1
[17] = Toxicity in nude mouse xenografted with human MGC-803 cells assessed as effect on animal behavior at 24 to 48 mg/kg, ip administered once every two days for 21 days; format: organism-based; details: in vivo, 504 h, dose 24-48 mg/kg, time 21 day; in short: as §1
HCT-116 = assay: Antiproliferative activity against human HCT-116 cells incubated for 48 hrs by MTT assay; format: functional, cell-based; details: HCT-116, 48 h
In short: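 Monolayer cells in DMEM with 10% FBS, penicillin and streptomycin, 37°C, 5% CO2. Exponentially growing cells were seeded in 96-well plates and exposed to compound for 48 h. MTT was then added for 4 h at 37°C. Medium was removed, formazan dissolved in DMSO, and OD read at 490 nm. Each plate had five replicate wells, and assays were repeated three times per line.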

MGC-803 [18] = assay: Induction of ferroptosis in human MGC-803 cells assessed as accumulation of intracellular ROS level by measuring increase in red fluorescence intensity at 25 to 50 uM incubated for 24 hrs by DHE staining based confocal microscopic analysis; format: functional, cell-based; details: dose 25-50 µM
MGC-803 [19] = assay: Induction of apoptosis in human MGC-803 cells; format: functional, cell-based

**Q.** For CN(C)CCN1C(=O)c2cccc3c(N4CCN(C(=O)CCOCCOCCOCCOCCNC(=O)CCCCC5SCC6NC(=O)NC65)CC4)ccc(c23)C1=O (stereo unspecified), which inhibition in vivo at 12 mg/kg (MGC-803 [1]) is on record?
**A.** 29.6%

**Q.** What about the Activity (MGC-803 [2]) of the same compound?
**A.** Active

**Q.** What about the Activity [3] of the same compound?
**A.** Non-Toxic

**Q.** What about the Activity (Supercoiled DNA) of the same compound?
**A.** Active

**Q.** What about the Activity (MGC-803 [4]) of the same compound?
**A.** Active

**Q.** What about the Activity (MGC-803 [5]) of the same compound?
**A.** 41.72%

**Q.** And the Activity (MGC-803 [6])?
**A.** 33.17%

**Q.** And the Activity (MGC-803 [7])?
**A.** Active

**Q.** What about the Activity (MGC-803 [8]) of the same compound?
**A.** 23.3%

**Q.** What about the Activity (MGC-803 [9]) of the same compound?
**A.** Active

**Q.** And the Activity [10]?
**A.** Non-Toxic

**Q.** What about the Activity (MGC-803 [11]) of the same compound?
**A.** 53.99%

**Q.** And the Activity (MGC-803 [12])?
**A.** Dose-Dependent Effect

**Q.** What about the Activity (MGC-803 [13]) of the same compound?
**A.** Active

**Q.** And the Activity (MGC-803 [14])?
**A.** Active

**Q.** What about the Activity (MGC-803 [15]) of the same compound?
**A.** Active

**Q.** What about the Activity [16] of the same compound?
**A.** Non-Toxic

**Q.** And the Activity [17]?
**A.** Non-Toxic

**Q.** And the IC50 (HCT-116)?
**A.** > 50 µM

**Q.** What about the Activity (MGC-803 [18]) of the same compound?
**A.** Active

**Q.** What about the Activity (MGC-803 [19]) of the same compound?
**A.** inactive
